Bioassay records from PubChem.
UBC13 inh = human UBC13 polyubiquitination inhibition; P61088; UBC13 polyubiquitin chain formation, TR-FRET; inhibition, % at 20 µM; 330,000 tested, 0.47% active; AID 485273; in the data active = inhibition above about 45%, passing the limit was not always enough
DSG3 Ab inh = inhibitors of pemphigus antibody binding to human desmoglein-3; binding (percent of control), % at 10 µM; P32926; DSG3-coupled beads, scFv-anti-DSG3-GFP binding, flow cytometry; stronger effect = lower value; 310,000 tested, 0.48% active;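 active = binding more than 3 SD below its plate's average and above zero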;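 also: hits lower antibody fragment binding to DSG3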
Apaf-1 inh = human Apaf-1 inhibition; AID 489030; 330,000 tested, 0.71% active; O14727; reconstituted apoptosome caspase-3 activity, DEVD-Rh110 fluorescence; inhibition, % at 20 µM; active = inhibition of at least 40% at 20 µM
Target sequence (O14727 whole entry, looked up): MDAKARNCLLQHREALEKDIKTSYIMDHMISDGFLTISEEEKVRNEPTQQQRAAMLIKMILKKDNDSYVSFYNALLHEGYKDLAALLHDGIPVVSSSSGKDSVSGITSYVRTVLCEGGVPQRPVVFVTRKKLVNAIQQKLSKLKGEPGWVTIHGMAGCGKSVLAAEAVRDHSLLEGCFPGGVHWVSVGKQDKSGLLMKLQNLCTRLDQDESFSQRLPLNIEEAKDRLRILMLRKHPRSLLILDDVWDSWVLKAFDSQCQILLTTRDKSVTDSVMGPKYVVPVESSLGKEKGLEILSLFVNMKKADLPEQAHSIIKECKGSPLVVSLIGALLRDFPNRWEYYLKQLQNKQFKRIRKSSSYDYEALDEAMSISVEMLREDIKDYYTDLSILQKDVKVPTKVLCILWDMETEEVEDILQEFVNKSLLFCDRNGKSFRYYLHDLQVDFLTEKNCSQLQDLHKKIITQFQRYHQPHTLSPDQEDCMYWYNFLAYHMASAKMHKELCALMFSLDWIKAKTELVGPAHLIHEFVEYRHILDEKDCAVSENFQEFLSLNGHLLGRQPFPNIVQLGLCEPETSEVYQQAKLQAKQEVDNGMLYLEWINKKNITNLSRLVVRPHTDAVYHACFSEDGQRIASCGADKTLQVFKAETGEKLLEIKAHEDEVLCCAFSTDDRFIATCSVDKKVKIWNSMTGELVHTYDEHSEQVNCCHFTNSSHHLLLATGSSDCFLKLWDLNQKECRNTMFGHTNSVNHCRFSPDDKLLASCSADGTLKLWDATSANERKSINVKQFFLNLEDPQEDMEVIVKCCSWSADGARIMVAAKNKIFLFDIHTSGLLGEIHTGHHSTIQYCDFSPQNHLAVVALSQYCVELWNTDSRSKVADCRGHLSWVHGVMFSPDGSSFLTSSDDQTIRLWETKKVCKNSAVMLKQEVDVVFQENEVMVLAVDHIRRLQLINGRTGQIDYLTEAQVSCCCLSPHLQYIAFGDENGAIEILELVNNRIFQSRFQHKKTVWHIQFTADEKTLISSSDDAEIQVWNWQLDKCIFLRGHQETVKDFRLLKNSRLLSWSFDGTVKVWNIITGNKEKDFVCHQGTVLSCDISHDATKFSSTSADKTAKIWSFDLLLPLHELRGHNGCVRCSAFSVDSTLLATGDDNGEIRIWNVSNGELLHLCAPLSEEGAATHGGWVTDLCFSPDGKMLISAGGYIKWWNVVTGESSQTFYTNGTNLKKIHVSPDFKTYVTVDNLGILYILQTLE
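Material: reconstituted apoptosome with Apaf-1, cytochrome c, caspase-9, procaspase-3, dATP. Technique: Rh110 fluorescence intensity. Buffer or medium: pH 7.5 Hepes buffer with CHAPS, BSA, DTT. Times: 30 min plus 50 min, RT.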
MEKK2wt PB1 HTS = raises or lowers MEK5 binding to wildtype human MEKK2 PB1 domain | binding response (% of control), % at 10 µM | 290,000 tested, 1.1% active | AID 1531 | bead flow cytometry, Alexa488-MEK5 binding to MEKK2 WT; actives lie on both sides; in the data active = binding response below about 67% or above about 130%
MEKK2mut PB1 HTS = signal of MEK5 binding to mutant human MEKK2 PB1 domain; 290,000 tested, 0.35% active; percent response, % at 10 µM; bead flow cytometry, Alexa488-MEK5 binding to MEKK2 mutant; in the data active = percent response above about 24%, passing the limit was not always enough
MEKK3 PB1 HTS = raises or lowers MEK5 binding to the human MEKK3 PB1 domain. Q99759. bead-based flow cytometry, Alexa488-MEK5 binding to MEKK3; actives lie on both sides; 0 = blocked by unlabeled MEK5, 100 = vehicle. binding response (% of control), % at 10 µM. 290,000 tested, 1.4% active. AID 1529;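 active = binding response more than 3 SD above or below the average of its plate-row segment, actives on both sides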;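 also: Alexa488 bead fluorescence after subtracting the streptavidin-only scavenger bead signal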
Each line names hits and unclear results; the compound was inactive in the other large screens; [ ] = dose if it differs, or a comment. An excerpt weighted towards active compounds, which were near 3.2% of everything screened.

Cc1nn(-c2ccccc2)c2[nH]c(=O)c(CNc3ccc(N4CCOCC4)cc3)cc12	DSG3 Ab inh 75.5
CC1=C(C#N)C(=O)N(C2CCS(=O)(=O)C2)C(=O)/C1=C\c1ccco1 (stereo not drawn)	UBC13 inh inconclusive, Apaf-1 inh 54.2 (no result: DSG3 Ab inh)
O=C1C=C(O)c2[nH]c(=O)ccc2C1=O	none (no result: UBC13 inh, Apaf-1 inh, MEKK2wt PB1 HTS, MEKK2mut PB1 HTS, MEKK3 PB1 HTS)
O=C1CC2(CCN1)CCN(Cc1ccccc1)CC2	none (no result: UBC13 inh, Apaf-1 inh, MEKK2wt PB1 HTS, MEKK2mut PB1 HTS, MEKK3 PB1 HTS)
C#CCOCCOCCOCCNc1nc(N2CCN(C(=O)CCCCCCCCCCNC(=O)[C@H](CO)n3cc(CCCSC)nn3)CC2)nc(N2CCN(C(=O)CCCCCCCCCCNC(=O)[C@H](CCCCN)n3cc(C[C@@H](C)CC)nn3)CC2)n1	UBC13 inh 118.1, Apaf-1 inh 68.2 (no result: DSG3 Ab inh, MEKK2wt PB1 HTS, MEKK2mut PB1 HTS, MEKK3 PB1 HTS)
CCC(C)Nc1nc(-c2c[nH]c3ccccc23)cs1 (stereo not drawn)	MEKK2wt PB1 HTS -19.0, MEKK3 PB1 HTS 78.0[inhibitor]
Cc1cccc(C(=O)Nc2ccc(S(=O)(=O)Nc3nc(C)cc(C)n3)cc2)c1	DSG3 Ab inh 14.4
O=C(NCCCO)c1ccc2nc(-c3ccco3)c(-c3ccco3)nc2c1	DSG3 Ab inh 36.3 (no result: UBC13 inh, Apaf-1 inh)
C#CCOCCOCCOCCNc1nc(N2CCN(C(=O)CCCCCCCCCCNC(=O)[C@H](CCCCN)n3cc(CCO)nn3)CC2)nc(N2CCN(C(=O)CCCCCCCCCCNC(=O)[C@H](CCCN=C(N)N)n3cc(C[C@@H](C)CC)nn3)CC2)n1	UBC13 inh 125.2, Apaf-1 inh 77.7 (no result: MEKK2wt PB1 HTS, MEKK2mut PB1 HTS, MEKK3 PB1 HTS)
O=C(CN1CCc2ccccc21)Nc1ccc2c(c1)OCO2	DSG3 Ab inh 72.3 (no result: MEKK2wt PB1 HTS, MEKK2mut PB1 HTS, MEKK3 PB1 HTS)
CCCN1CCC(=O)NC1=S	none (no result: UBC13 inh, Apaf-1 inh, MEKK2wt PB1 HTS, MEKK2mut PB1 HTS, MEKK3 PB1 HTS)
CC(C)C1C(c2ccccc2)N(C)C(c2ccccc2)CC1(O)c1ccccc1 (stereo not drawn)	none
O=c1c2ccc(F)cc2sn1-c1ccccc1	DSG3 Ab inh 50.1 (no result: UBC13 inh, Apaf-1 inh, MEKK2wt PB1 HTS, MEKK2mut PB1 HTS, MEKK3 PB1 HTS)
COc1ccc(/C=C2/C(=O)N(c3ccccc3)N=C2C)cc1Br	Apaf-1 inh 86.9
O=[N+]([O-])c1ccccc1S(=O)(=O)Nc1ccn(Cc2c(F)cccc2Cl)n1	none (no result: DSG3 Ab inh)
CS(=O)(=O)N1CCN(c2ccc([N+](=O)[O-])cc2C(F)(F)F)CC1	none
O=C(Nc1ccc(F)c(Cl)c1)c1ccc2c(c1)OCO2	none
Cc1cc(OCC(=O)OCC(=O)N2CC(C)CC(C)C2)ccc1Cl (stereo not drawn)	none (no result: MEKK2wt PB1 HTS, MEKK2mut PB1 HTS, MEKK3 PB1 HTS)
O=c1cc(-c2ccc(O)cc2)oc2c(O)c(O)c(O)c(O)c12	DSG3 Ab inh 58.2
O=C1OC(Nc2ncccn2)c2ccccc21 (stereo not drawn)	none
O=C(CNC1CCCCCC1)Nc1ccc(N2CCCC2)cc1	none (no result: DSG3 Ab inh, MEKK2wt PB1 HTS, MEKK2mut PB1 HTS, MEKK3 PB1 HTS)
COc1ccc(CC(=O)Nc2cccc(S(=O)(=O)N3CCCCCC3)c2)cc1OC	none (no result: UBC13 inh, Apaf-1 inh)
Cc1nc(NC(=O)CCc2ccccc2)sc1C	none
CC12CCC(C(=O)N(CC(O)CN3CCCCC3)C1=O)C2(C)C (stereo not drawn)	none (no result: MEKK2wt PB1 HTS, MEKK2mut PB1 HTS, MEKK3 PB1 HTS)
O=C(O)/C=C/C(=O)Nc1ccc(OC(F)(F)F)cc1	MEKK2wt PB1 HTS -3.0
O=C(Nc1ccccc1)c1ccc(C(=O)Nc2ccccc2)nc1	DSG3 Ab inh 23.4
c1cc(CNCCN2CCNCC2)ccn1	DSG3 Ab inh 58.0 (no result: UBC13 inh, Apaf-1 inh, MEKK2wt PB1 HTS, MEKK2mut PB1 HTS, MEKK3 PB1 HTS)
COC(=O)c1cccc(-n2sc3ccccc3c2=O)c1	DSG3 Ab inh 37.8 (no result: MEKK2wt PB1 HTS, MEKK2mut PB1 HTS, MEKK3 PB1 HTS)
O=C(O)/C=C/C(=O)Nc1ccc(OC(F)F)cc1	none
Cn1c(SCC(=O)NNC(=O)c2ccccc2Br)nnc1C(F)(F)F	none (no result: DSG3 Ab inh, MEKK2wt PB1 HTS, MEKK2mut PB1 HTS, MEKK3 PB1 HTS)
COc1ccc(C(=O)NC(=O)COC(=O)C2CC2C)cc1 (stereo not drawn)	none (no result: DSG3 Ab inh, MEKK2wt PB1 HTS, MEKK2mut PB1 HTS, MEKK3 PB1 HTS)
CC(C)(C)c1nn(-c2ccccc2)c2[nH]c(=O)c(CNc3ccc4c(c3)OCCO4)cc12	none
O=C(CN1CCc2ccccc21)NCc1ccc2c(c1)OCO2	none
Cc1ccccc1NC(=O)c1cc[n+]([O-])cc1	MEKK2wt PB1 HTS 169.0
COc1ccc(C)c2sc(N(CCN(C)C)C(=O)c3ccc4ccccc4c3)nc12	MEKK2wt PB1 HTS 145.0, MEKK2mut PB1 HTS 24.0
O=c1c2ccccc2sn1-c1cc(S(=O)(=O)N2CCOCC2)ccc1N1CCOCC1	DSG3 Ab inh 25.6
O=S(=O)(Nc1cc(Sc2ncn[nH]2)c(O)c2ccccc12)c1ccccc1	Apaf-1 inh 93.6 (no result: DSG3 Ab inh)
Cc1cc(C(=O)CSc2nc3ccccc3c(=O)[nH]2)c(C)n1CC1CCCO1 (stereo not drawn)	none
O=[N+]([O-])c1ccc(-c2ccc(/C=N/Nc3nc(NCc4ccccc4)nc(N4CCOCC4)n3)o2)cc1	MEKK2wt PB1 HTS 14.0
COc1ccc(N(CC(=O)N2CCN(c3ccc(F)cc3)CC2)S(=O)(=O)c2c(C)noc2C)cc1	none
CC(=O)[C@@H]1[C@@H]2C(=O)N(c3ccccc3F)C(=O)[C@@H]2[C@H]2c3ccccc3C=NN12	none
Cc1nn(-c2cccc(C(F)(F)F)c2)c(=O)c2ccccc12	DSG3 Ab inh 94.3
C#CCOCCOCCOCCNc1nc(N2CCN(C(=O)[C@H](CCCCN)n3cc(CCCC)nn3)CC2)nc(N2CCN(C(=O)[C@H](Cc3ccc(O)cc3)n3cc(CCO)nn3)CC2)n1	UBC13 inh 90.5
COc1ccc(/C=C/C(=O)NCCCN2CCOCC2)cc1	none (no result: UBC13 inh, Apaf-1 inh)
Cc1ncoc1C(=O)N1CCCC(N2CCN(c3ccccc3F)CC2)C1 (stereo not drawn)	none
C#CCOCCOCCOCCNc1nc(N2CCN(C(=O)CCCCCCCCCCNC(=O)[C@H]([C@@H](C)CC)n3cc(CCCCN=C(N)N)nn3)CC2)nc(N2CCN(C(=O)CCCCCCCCCCNC(=O)[C@H](CCCCN)n3cc(C[C@@H](C)CC)nn3)CC2)n1	UBC13 inh 122.2, Apaf-1 inh 55.5 (no result: DSG3 Ab inh, MEKK2wt PB1 HTS, MEKK2mut PB1 HTS, MEKK3 PB1 HTS)
CCCC(CCC(=O)Nc1ccc(C(=O)OCC)cc1)C(=O)O (stereo not drawn)	none (no result: DSG3 Ab inh)
CCOCCn1c(CN2CCN(C)CC2)nc2c1c(=O)n(C)c(=O)n2C	MEKK2wt PB1 HTS 42.0[inhibitor], MEKK3 PB1 HTS 46.0[inhibitor]
Cc1ccccc1NC(=O)/C=C/c1cccc(C(F)(F)F)c1	none
C#CCOCCOCCOCCNc1nc(N2CCN(C(=O)CCCCCCCCCCNC(=O)[C@@H](CCSC)n3cc(CCO)nn3)CC2)nc(N2CCN(C(=O)CCCCCCCCCCNC(=O)[C@H]([C@@H](C)CC)n3cc(CCCCCN)nn3)CC2)n1	UBC13 inh 116.3, Apaf-1 inh 50.9 (no result: DSG3 Ab inh, MEKK2wt PB1 HTS, MEKK2mut PB1 HTS, MEKK3 PB1 HTS)
